Measurements published in ChEMBL document CHEMBL1148836, “3-Substituted-(5-arylfuran-2-ylcarbonyl)guanidines as NHE-1 inhibitors” (Bioorg Med Chem Lett, 2007).

Experiments:
[1] = biological target: Sodium/hydrogen exchanger 1 (Homo sapiens, UniProt P19634); assay: Inhibition of human NHE1 expressed in PS120 cells; type: cell-based
Outline: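 PS120 variant cells selectively expressing human NHE-1. Inhibition measured as the effect on sodium-dependent pH recovery after imposed intracellular acidosis. IC50 values are means of three experiments.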

Rattus norvegicus = assay: Cardioprotective effect against ischemia reperfusion injury in rat myocardial infarction model assessed as ratio of infarction size to area at risk at 0.1 mg/kg, iv; type: functional, Myocardium
Outline: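 Rat myocardial infarction model. Animals stabilized 20 min after left thoracotomy, then 45 min coronary artery occlusion and 90 min reperfusion. Compound given at 0.1 mg/kg as bolus intravenous injection 5 min before ischemia onset. Infarct size measured as a ratio to area at risk (IS/AAR, %), compared with vehicle. Means, n = 3 or higher.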

Heart [2] = assay: Cardioprotective effect against ischemia reperfusion injury in rat heart assessed as left ventricular end diastolic pressure at 10 uM; type: functional
Outline: (§1)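 Isolated rat heart ischemia/reperfusion model. Hearts exposed to 10 µM compound for 10 min before ischemia. Read-outs are recovery of contractile function as rate-pressure product (% RPP) and left ventricular end-diastolic pressure (mmHg), each compared with a vehicle group. Values are means, n = 3 or higher.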

Heart [3] = assay: Cardioprotective effect against ischemia reperfusion injury in rat heart assessed as recovery of rate pressure product at 10 uM; type: functional; outline: as §1

Chain of Sodium/hydrogen exchanger 1 (P19634 whole entry): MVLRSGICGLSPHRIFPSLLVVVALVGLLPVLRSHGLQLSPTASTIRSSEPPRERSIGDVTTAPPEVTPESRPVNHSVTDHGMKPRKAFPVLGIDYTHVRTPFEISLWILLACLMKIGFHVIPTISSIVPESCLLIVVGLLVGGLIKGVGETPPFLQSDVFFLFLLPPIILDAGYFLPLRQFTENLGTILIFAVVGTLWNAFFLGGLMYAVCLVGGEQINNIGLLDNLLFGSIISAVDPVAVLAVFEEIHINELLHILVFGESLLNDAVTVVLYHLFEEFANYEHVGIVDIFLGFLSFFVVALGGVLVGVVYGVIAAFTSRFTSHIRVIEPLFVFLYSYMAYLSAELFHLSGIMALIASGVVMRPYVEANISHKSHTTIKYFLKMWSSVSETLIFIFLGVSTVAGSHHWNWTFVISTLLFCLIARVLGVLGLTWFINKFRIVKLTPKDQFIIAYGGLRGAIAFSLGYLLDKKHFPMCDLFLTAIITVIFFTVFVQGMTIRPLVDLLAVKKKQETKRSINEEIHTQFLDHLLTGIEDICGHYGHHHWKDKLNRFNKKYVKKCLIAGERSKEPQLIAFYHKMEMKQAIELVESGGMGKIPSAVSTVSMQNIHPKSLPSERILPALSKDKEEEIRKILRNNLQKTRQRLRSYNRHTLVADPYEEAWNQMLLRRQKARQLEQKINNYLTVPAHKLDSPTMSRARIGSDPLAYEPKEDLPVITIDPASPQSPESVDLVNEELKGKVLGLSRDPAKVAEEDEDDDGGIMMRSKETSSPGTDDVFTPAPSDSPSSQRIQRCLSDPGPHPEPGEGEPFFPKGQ

## Cc1cc(-c2cccc(Cl)c2)oc1C(=O)NC(=N)N
[1]
  IC50: 24 nM

## CC(C)c1ccc(C(=O)N=C(N)N)cc1S(C)(=O)=O [CARIPORIDE]
Rattus norvegicus
  Activity: 41%
Heart [2]
  Activity: 24 mmHg
Heart [3]
  Activity: 48%

## CN(C)c1cc(-c2ccccc2)oc1C(=O)N=C(N)N
[1]
  IC50: 120 nM

## CN(C)c1cc(-c2cc(Cl)ccc2Cl)oc1C(=O)NC(=N)N
[1]
  IC50: 9 nM

## Cc1cc(-c2cc(Cl)ccc2Cl)oc1C(=O)NC(=N)N
[1]
  IC50: 16 nM

## CC(=O)Nc1cc(-c2cc(Cl)ccc2Cl)oc1C(=O)N=C(N)N
[1]
  IC50: 6200 nM

## CC(=O)Nc1cc(-c2ccccc2)oc1C(=O)N=C(N)N
[1]
  IC50: 14000 nM

## N=C(N)NC(=O)c1oc(-c2cc(F)ccc2F)cc1N
[1]
  IC50: 410 nM

## COc1ccc(Cl)cc1-c1cc(N)c(C(=O)N=C(N)N)o1
Heart [2]
  Activity: 29 mmHg
[1]
  IC50: 15 nM
Heart [3]
  Activity: 27%

## CC(=O)N(C)c1cc(-c2cccc(Cl)c2)oc1C(=O)NC(=N)N
[1]
  IC50: > 30000 nM

## NC(N)=NC(=O)c1oc(-c2ccccc2F)cc1N
Heart [2]
  Activity: 20 mmHg
[1]
  IC50: 1200 nM
Heart [3]
  Activity: 62%

## Cc1cc(-c2cc(F)ccc2F)oc1C(=O)N=C(N)N
[1]
  IC50: 130 nM

## N=C(N)NC(=O)c1oc(-c2ccccc2)cc1N
[1]
  IC50: 2300 nM

## NC(N)=NC(=O)c1oc(-c2cc(Cl)ccc2Cl)cc1N1CCCC1
[1]
  IC50: 480 nM

## NC(N)=NC(=O)c1oc(-c2cc(Cl)ccc2Cl)cc1N1CCCCC1
[1]
  IC50: 480 nM

## COc1ccc(Cl)cc1-c1cc(C)c(C(=O)N=C(N)N)o1
Heart [2]
  Activity: 34 mmHg
[1]
  IC50: 10 nM
Heart [3]
  Activity: 0.3%

## CNc1cc(-c2cccc(Cl)c2)oc1C(=O)N=C(N)N
[1]
  IC50: 820 nM

## Cc1ccc(C)c(-c2cc(N)c(C(=O)NC(=N)N)o2)c1
[1]
  IC50: 72 nM

## CNc1cc(-c2cc(Cl)ccc2Cl)oc1C(=O)N=C(N)N
[1]
  IC50: 96 nM

## COc1ccc(Cl)cc1-c1cc(N(C)C(C)=O)c(C(=O)NC(=N)N)o1
[1]
  IC50: 33000 nM

## COc1ccc(Cl)cc1-c1cc(NC(C)=O)c(C(=O)N=C(N)N)o1
[1]
  IC50: 4500 nM

## CCc1cc(-c2cccc(Cl)c2)oc1C(=O)NC(=N)N
[1]
  IC50: 230 nM

## COc1ccc(F)cc1-c1cc(N)c(C(=O)NC(=N)N)o1
[1]
  IC50: 120 nM

## N=C(N)NC(=O)c1oc(-c2cccc(Cl)c2)cc1-n1cccc1
[1]
  IC50: 3000 nM

## NC(N)=NC(=O)c1oc(-c2cccc(Cl)c2)cc1N1CCCCC1
[1]
  IC50: 16000 nM

## CN(C)c1cc(-c2cccc(Cl)c2)oc1C(=O)N=C(N)N
[1]
  IC50: 120 nM

## CC(=O)N(C)c1cc(-c2ccccc2)oc1C(=O)NC(=N)N
[1]
  IC50: > 30000 nM

## CC(=O)N(C)c1cc(-c2cc(Cl)ccc2Cl)oc1C(=O)N=C(N)N
[1]
  IC50: > 30000 nM

## Cc1cccc(-c2cc(N)c(C(=O)NC(=N)N)o2)c1
[1]
  IC50: 770 nM

## CNc1cc(-c2ccccc2)oc1C(=O)N=C(N)N
[1]
  IC50: 820 nM

## CC(=O)Nc1cc(-c2cccc(Cl)c2)oc1C(=O)NC(=N)N
[1]
  IC50: 14000 nM

## N=C(N)NC(=O)c1oc(-c2cc(Cl)ccc2Cl)cc1N
[1]
  IC50: 8 nM

## COc1ccc(Cl)cc1-c1cc(N(C)C)c(C(=O)N=C(N)N)o1
Heart [2]
  Activity: 40 mmHg
[1]
  IC50: 12 nM
Heart [3]
  Activity: 6.4%

## N=C(N)NC(=O)c1oc(-c2cccc(Cl)c2)cc1N1CCCC1
[1]
  IC50: 5100 nM

## COc1ccc(Cl)cc1-c1cc(-c2ccccc2)c(C(=O)NC(=N)N)o1
[1]
  IC50: 5600 nM

## Cc1ccccc1-c1cc(N)c(C(=O)N=C(N)N)o1
Rattus norvegicus
  Activity: 47%
Heart [2]
  Activity: 28 mmHg
[1]
  IC50: 240 nM
Heart [3]
  Activity: 30%

## COc1ccccc1-c1cc(N)c(C(=O)N=C(N)N)o1
Rattus norvegicus
  Activity: 55%
Heart [2]
  Activity: 31 mmHg
[1]
  IC50: 150 nM
Heart [3]
  Activity: 30%

## NC(N)=NC(=O)c1oc(-c2cccc(F)c2)cc1N
Heart [2]
  Activity: 25 mmHg
[1]
  IC50: 680 nM
Heart [3]
  Activity: 49%

## NC(N)=NC(=O)c1oc(-c2cccc(Cl)c2)cc1N
Rattus norvegicus
  Activity: 53%
Heart [2]
  Activity: 27 mmHg
[1]
  IC50: 150 nM
Heart [3]
  Activity: 33%
